Measured values taken from ChEMBL document CHEMBL4765348, “Discovery of the first Mycobacterium tuberculosis MabA (FabG1) inhibitors through a fragment-based screening” (Eur J Med Chem, 2020).
The source made the active and inactive calls. The rule behind the calls is not given here.

Tests used:
[1] = test system: Mycobacterium tuberculosis; test: Antimycobacterial activity against Mycobacterium tuberculosis H37Ra assessed as inhibition of microbial growth incubated for 4 weeks in culture medium at pH 6.8; assay type: functional; details: 672 h
[2] = (§1) Inhibition of Mycobacterium tuberculosis His6-tagged MabA expressed in Escherichia coli BL21 (DE3) assessed as reduction in HBCoA formation using AcAcCoA as substrate preincubated for 30 mins followed by substrate and 100 uM NADPH addition and measured after 15 mins by LC-MS/MS analysis
[3] = test system: Mycobacterium tuberculosis; test: as §1, with “formation at 1 mM” for “formation”, “for 10 to” for “for”, “and” for “and 100 uM”, “analysis relative to control” for “analysis”; details: time 10-45 min
Procedure, shortened: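 Single-point screen of His6-MabA purified by Ni2+-affinity. Compound at 1 mM was preincubated 10 or 30 min at 23 °C with 400 nM enzyme in 100 mM Hepes pH 7. Reaction ran 15 min with 50 µM AcAcCoA and 50 µM NADPH in 1% DMSO, then was stopped with 1% TFA containing 5 µM butyryl-CoA internal standard. HBCoA/BCoA was measured by LC-MS/MS MRM. % inhibition was taken relative to DMSO and 200 µM INH-NADP adduct controls.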

[4] = test system: Mycobacterium tuberculosis; test: Antimycobacterial activity against GFP-tagged Mycobacterium tuberculosis H37Rv assessed as inhibition of microbial growth incubated for 5 days by fluorescence assay; assay type: functional; details: 120 h
Procedure, shortened: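 M. tuberculosis H37Rv expressing GFP, grown in 7H9 with 0.2% glycerol and 0.05% Tween80, diluted to OD600 0.02. Ten 3-fold dilutions from 300 μM to 15 nM, 0.3% DMSO. Incubated 5 days at 37 °C, fluorescence read at Ex/Em 485/535 nm. Two independent replicates. Rifampicin, isoniazid and ethionamide served as positive controls.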

[5] = Solubility of compound in PBS buffer at pH 7.4 incubated for 24 hrs under shaking conditions by LC-MS/MS analysis; assay type: physicochemical
Procedure, shortened: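 10 mM DMSO stock diluted 1:50 into PBS pH 7.4 or MeOH, in triplicate. Shaken 24 h at room temperature, centrifuged and filtered through 0.45 μm, then diluted in MeOH for LC-MS/MS MRM. Solubility is the PBS/MeOH signal-area ratio.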

[6] = Lipophilicity, logD of compound in octanol and PBS buffer at pH 7.4 incubated for 2 hrs under shaking condition by LC-MS/MS analysis; assay type: physicochemical
Procedure, shortened: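 10 mM DMSO stock diluted 1:50 into 1/1 octanol/PBS pH 7.4, shaken 2 h at room temperature. Each phase was diluted in MeOH and quantified by LC-MS/MS MRM (ES−). LogD is the log of the octanol/PBS concentration ratio. Run in triplicate.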

[7] = test system: Mycobacterium tuberculosis; test: Binding affinity to Mycobacterium tuberculosis His6-tagged MabA expressed in Escherichia coli BL21 (DE3) at 100 uM by 19FNMR analysis
[8] = test system: Mycobacterium tuberculosis; test: Non-competitive inhibition of Mycobacterium tuberculosis MabA expressed in Escherichia coli BL21 (DE3) assessed as reduction in HBCoA formation using AcAcCoA as substrate preincubated for 30 mins followed by substrate and 50 to 500 uM NADPH addition and measured after 15 mins by LC-MS/MS analysis; details: time 45.0 min
Procedure, shortened: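 Dose-response MabA assay (400 nM enzyme, 50 μM AcAcCoA, 30 min preincubation at 22 °C, 15 min reaction, LC-MS/MS HBCoA/BCoA) run at NADPH 50 and 500 μM. Test compound was tested at 8 points, 3-fold from 1 mM to 0.46 μM. INH-NADP adduct was tested from 200 μM to 0.09 μM. IC50s were compared between NADPH levels.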

[9] = test system: Mycobacterium tuberculosis; test: Inhibition of Mycobacterium tuberculosis His6-tagged MabA expressed in Escherichia coli BL21 (DE3) assessed as reduction in HBCoA formation up to 100 uM using AcAcCoA as substrate preincubated for 10 to 30 mins followed by substrate and NADPH addition and measured after 15 mins by LC-MS/MS analysis; details: dose microM <=100, time 10-45 min

CC(=O)Oc1ccccc1C(=O)O [ASPIRIN]
MIC [1]: 33 µg/mL

CC(C)(C)OC(=O)Nc1ccc(Oc2ccccc2)cc1C(=O)O
IC50 [2]: 243 µM
inhibition [3]: 100%

O=C(Nc1ccc(I)cc1C(=O)O)c1ccc(Cl)cc1Cl
IC50 [2]: 126 µM

O=C(Nc1ccc(I)cc1C(=O)O)c1ccc(Cl)nc1
IC50 [2]: 147 µM

O=C(O)c1cc2sccc2[nH]1
MIC90 [4]: > 300 µM
IC50 [2]: 185 µM

CC(C)(C)OC(=O)Nc1ccc(Cl)cc1C(=O)O
IC50 [2]: > 500 µM
inhibition [3]: 77%

O=C(Nc1ccc(I)cc1C(=O)O)c1ccc(Cl)c(Cl)c1
MIC90 [4]: 300 µM
IC50 [2]: 38 µM
solubility thermodynamic at 24 h [5]: > 200 µM
logD at 2 h [6]: 3.4

O=C(O)c1cc(I)ccc1NC(=O)C1CCc2ccccc2C1 (stereo unspecified)
IC50 [2]: 109 µM

Cc1ccc(C(=O)Nc2ccc(I)cc2C(=O)O)cc1
IC50 [2]: 95 µM

O=C(Nc1ccc(I)cc1C(=O)O)OCc1ccccc1
IC50 [2]: 92 µM
inhibition [3]: 100%

O=C(CCc1ccccc1)Nc1ccc(I)cc1C(=O)O
IC50 [2]: 295 µM

CC(C)(C)OC(=O)Nc1ccc(F)cc1C(=O)O
IC50 [2]: 470 µM
inhibition [3]: 38%

O=C(Nc1ccc(I)cc1C(=O)O)c1ccc(Cl)cc1
IC50 [2]: 53 µM

COc1ccc(NC(=O)OC(C)(C)C)c(C(=O)O)c1
IC50 [2]: > 1000 µM
inhibition [3]: 31%

O=C1NC(=S)NC(=O)C1C/C=C/c1ccccc1
MIC90 [4]: > 300 µM
IC50 [2]: 40 µM

O=C1Nc2ccc(Br)cc2C1=O
MIC90 [4]: > 300 µM
IC50 [2]: 72 µM

CC(C)(C)OC(=O)Nc1cc2ccccc2cc1C(=O)O
IC50 [2]: 310 µM
inhibition [3]: 100%

O=C(Nc1ccc(I)cc1C(=O)O)c1ccc(Cl)c(C(F)(F)F)c1
IC50 [2]: 59 µM
Activity [7]: Active

CO[C@H]1/C=C/O[C@@]2(C)Oc3c(C)c(O)c4c(O)c(c(/C=N/N5CCN(C)CC5)c(O)c4c3C2=O)NC(=O)/C(C)=C\C=C\[C@H](C)[C@H](O)[C@@H](C)[C@@H](O)[C@@H](C)[C@H](OC(C)=O)[C@@H]1C [RIFAMPIN]
MIC [4]: 0.004 µg/mL

O=C(Nc1ccc(I)cc1C(=O)O)c1ccc(C(F)(F)F)cc1
IC50 [2]: 69 µM
Activity [7]: Active

CC(C)(C)OC(=O)Nc1ccccc1C(=O)O
IC50 [2]: > 1000 µM
inhibition [3]: 31%

CN(C(=O)OC(C)(C)C)c1ccc(I)cc1C(=O)O
IC50 [2]: 1000 µM
inhibition [3]: 50%

O=C(O)c1cc(I)ccc1NC(=O)C1CC1
IC50 [2]: > 500 µM

COC(=O)c1cc(I)ccc1NC(=O)OC(C)(C)C
IC50 [2]: > 1000 µM
inhibition [3]: 0%

CC(C)(C)OC(=O)Nc1ccc(-c2ccccc2)cc1C(=O)O
IC50 [2]: 194 µM
inhibition [3]: 100%

CC(C)COC(=O)Nc1ccc(I)cc1C(=O)O
IC50 [2]: 310 µM
inhibition [3]: 100%

O=C(O)c1ccccc1O [SALICYLIC ACID]
MIC [1]: 33 µg/mL

O=C(Nc1ccc(I)cc1C(=O)O)c1ccncc1
IC50 [2]: > 400 µM

O=C(Nc1ccc(I)cc1C(=O)O)c1cccc(Cl)c1
IC50 [2]: 70 µM

CC(C)(C)OC(=O)Nc1ccc(Br)cc1C(=O)O
IC50 [2]: 470 µM
inhibition [3]: 95%

O=C(Cc1ccccc1)Nc1ccc(I)cc1C(=O)O
IC50 [2]: > 500 µM

Cc1cccc(Nc2ccccc2C(=O)O)c1C [MEFENAMIC ACID]
MIC [1]: 33 µg/mL

C/C=C/C=C/C(=O)Nc1c[nH]c(=O)[nH]c1=O
MIC90 [4]: > 300 µM
IC50 [2]: 65 µM

CC(C)(C)OC(=O)Nc1ccc(I)cc1C(=O)O
MIC90 [4]: 300 µM
inhibition [3]: 100%
inhibition [8]: Active

CC1(C#CC(=O)O)CC1(Cl)Cl (stereo unspecified)
MIC90 [4]: > 300 µM
IC50 [2]: 25 µM

O=C(O)c1ccccc1 [BENZOIC ACID]
MIC [1]: 33 µg/mL

O=C(Nc1ccc(I)cc1C(=O)O)c1ccccc1
IC50 [2]: 145 µM

O=C(CCCc1ccccc1)Nc1ccc(I)cc1C(=O)O
IC50 [2]: 186 µM

C=CCOC(=O)Nc1ccc(I)cc1C(=O)O
IC50 [2]: > 500 µM
inhibition [3]: 83%

O=C(Nc1ccc(I)cc1C(=O)O)c1ccc(OC(F)(F)F)cc1
IC50 [2]: 84 µM
Activity [7]: Active

CCc1cc(C(N)=S)ccn1 [ETHIONAMIDE]
MIC [4]: 2 µg/mL

NNC(=O)c1ccncc1 [ISONIAZID]
MIC [4]: 0.125 µg/mL

Oc1cc(Cl)ccc1Oc1ccc(Cl)cc1Cl
inhibition [9]: inactive

O=C(O)c1cc(I)ccc1NC(=O)C1Cc2ccccc2C1
IC50 [2]: 140 µM

CC/C(C)=C1\OC(=O)[C@H](C)[C@H](O)[C@H](Cc2cccnc2)NC(=O)[C@@H](NC(=O)c2ncccc2O)[C@@H](C)OC1=O
inhibition [9]: inactive
